Compound activity as filed in PubChem BioAssay.
This is a sample that favours compounds with a hit; in the whole collection about 2.3% have one here.
MC4R ag barr – human MC4R agonism via beta-arrestin | P32245 | U2OS MC4R beta-arrestin complementation, luminescence; percent of melanotan II response, DMSO zero | activation, % at 8.9 µM | 360,000 compounds, 0.98% hits | AID 540308;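 active = activation above a per-plate cutoff, the mean activation of sample wells on that plate plus 3 SD, cut at about 8% in these data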
Target sequence (P32245 whole entry, looked up): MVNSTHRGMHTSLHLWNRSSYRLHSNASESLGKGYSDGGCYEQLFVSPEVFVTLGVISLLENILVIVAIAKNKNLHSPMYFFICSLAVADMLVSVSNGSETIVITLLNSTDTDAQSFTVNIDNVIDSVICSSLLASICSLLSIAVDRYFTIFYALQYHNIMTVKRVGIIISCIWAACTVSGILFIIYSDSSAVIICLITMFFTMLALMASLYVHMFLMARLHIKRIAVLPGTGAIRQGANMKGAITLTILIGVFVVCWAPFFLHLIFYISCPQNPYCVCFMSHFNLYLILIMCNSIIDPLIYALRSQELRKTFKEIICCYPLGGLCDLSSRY
MC4R antagonist – human MC4R antagonism in cAMP assay; inhibition, % at 6.5 µM; 360,000 compounds, 0.48% hits; AID 540295; MC4R-expressing cells, MTII-stimulated cAMP, LANCE TR-FRET;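 active = inhibition above its plate's cutoff, the mean of tested wells on that plate plus 3 SD, cut at about 29% in these data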
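material = U2OS cells stably expressing human melanocortin 4 receptor (MC4R) | also added = Melanotan II challenge | dosing = single nominal compound dose of 6.5 µM | detection = TR-FRET with Eu-cAMP and labeled anti-cAMP, 671 nm | replication = singlicate | timing = compound 30 min, challenge 1 h, detection 1 h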
bovine MsrA act – activates bovine MsrA enzyme. purified bovine MsrA, absorbance read-out. activation, % at 10.6 µM. 360,000 compounds, 0.3% hits; in the data active = activation above about 7.5%
MsrA inh – inhibitors of bovine MsrA | inhibition, % at 15.5 µM | AID 651718 | 360,000 compounds, 0.75% hits | purified bovine MsrA, absorbance read-out; in the data active = inhibition above about 4.5%
Numbers stand for hits; – = inactive; · = not tested or not shown.

SMILES | MC4R ag barr | MC4R antagonist | bovine MsrA act | MsrA inh
Cn1ccnc1SCCC#N | – | – | – | –
Cc1cc(C)c(NC(=O)c2ccccc2CCc2ccccc2)c(C)c1 | 29 | – | – | –
O=c1[nH]c(Cc2cccc(C(F)(F)F)c2)nc2ccccc12 | 9.0 | – | – | –
Nc1nonc1C(=O)NCCN=Cc1cc(Cc2ccccc2)cc(Br)c1O | 9.2 | – | – | ·
Cc1ccc(S(=O)(=O)NCC(=O)OCC(=O)N2N=C(c3ccc(Cl)cc3)CC2c2ccco2)cc1C (stereo not drawn) | 9.2 | – | – | –
COc1ccccc1OCC(=O)Nc1ccc(Cl)cc1 | – | – | – | –
Cc1cc(-n2c(SCC(=O)Nc3ccc(Br)cc3)nc3n[nH]c(C)c3c2=N)ccc1Cl | 19 | – | – | –
COc1cc(OC)cc(C(=O)OCC(=O)c2ccc(S(=O)(=O)N3CCCCC3)cc2)c1 | – | – | – | –
CCn1nc(NC(=O)Cc2ccc(OC)cc2)c2cc3cccc(C)c3nc21 | 9.3 | – | – | –
O=C(Cn1cc(C(=O)C2CC2)c2ccccc21)NCc1ccc2c(c1)OCO2 | – | – | – | –
Cc1n[nH]c(C)c1CN(C)C(=O)C1CCC(=O)N(CCc2cccc(F)c2)C1 (stereo not drawn) | – | – | – | –
CCSc1nnc(-c2cccnc2)n1Cc1ccco1 | – | – | – | –
COc1cc(NC(=S)NC(=O)c2ccccc2F)ccc1NC(=O)c1ccco1 | 9.1 | – | – | –
O=C(CSCc1cnn(-c2ccccc2)c1-n1cccc1)NCC1CCCO1 (stereo not drawn) | – | – | – | –
Cc1nc2oc3ccc(F)cc3c(=O)c2cc1C(=O)O | – | – | – | –
O=C(NCCC1=CCCCC1)C(c1ccccc1)c1ccccc1 | 8.5 | – | – | –
COc1ccc(NC(=O)C(c2ccc(Cl)cc2)C(C)C)cn1 (stereo not drawn) | – | – | – | ·
N#Cc1ccc(OCC(=O)Nc2nc(-c3cccnc3)cs2)cc1 | 9.1 | – | – | –
CC(C)Oc1ccc(-c2cc(C(=O)NCCN3CCOCC3)c3ccccc3n2)cc1 | – | – | – | 4.6
CC1=C(C(=O)OCC2CCCCC2)C(c2cccc(O)c2)NC(=O)N1 (stereo not drawn) | – | – | – | ·
Cc1nc(N/N=C/c2ccccc2)nc(N(C)c2ccccc2)c1[N+](=O)[O-] | 10 | – | – | –
CC1CCCCN1S(=O)(=O)c1ccc(C(=O)N(CCCN(C)C)c2nc3ccc(Br)cc3s2)cc1 (stereo not drawn) | 8.8 | – | – | –
N/C(=N\OC(=O)c1ccccc1Br)c1ccc([N+](=O)[O-])cc1 | 8.6 | – | – | –
Cc1cc(C)nc(N/N=C/c2ccccc2)n1 | – | – | – | ·
O=C(N/N=C/c1cccs1)c1ccc2ncccc2c1 | – | – | – | –
SMILES | MC4R ag barr | MC4R antagonist | bovine MsrA act | MsrA inh
O=C1c2ccccc2C(=O)c2c1ncn2-c1ccccc1 | – | – | – | –
COc1ccc(N2CC(NS(=O)(=O)c3ccc4ccccc4c3)CC2=O)cc1OC (stereo not drawn) | – | – | – | –
C/C(N)=C(/C#N)C(=O)COC(=O)c1cc(-c2cccc3ccccc23)nc2ccccc12 | – | – | – | –
O=C(O)CCC(=O)N1CCN(c2ccc(C(=O)c3ccc(F)cc3)cc2)CC1 | – | – | – | 4.7
Cc1c(C(=O)Nc2cccnc2Cl)oc2ccccc12 | 11 | – | – | –
Cn1c(NC(=O)c2cccc(C(F)(F)F)c2)cc(=O)n(C)c1=O | – | – | – | –
Oc1ccccc1C=NNc1nc2ccccc2s1 | – | – | – | –
CC(C)C(=O)Nc1ccc(-c2nc3ncccc3o2)cc1 | – | – | – | 4.6
O=C(c1ccc(Cl)cc1)c1cnc(Nc2ccccc2Cl)s1 | 9.9 | – | – | –
CCCCCCCCOC(=O)CCc1c(C)[nH]c(=S)[nH]c1=O | 9.0 | – | – | –
CCCC(=O)OC1CC(C)N(C(=O)c2ccccc2)c2ccc(C)cc21 (stereo not drawn) | – | – | – | –
COC(=O)Cn1c(=NC(=O)c2ccc(Cl)s2)sc2cc(F)ccc21 | – | – | – | –
O=C(CSc1nc2cc(Cl)ccc2s1)NCc1ccc2c(c1)OCO2 | 9.5 | – | – | –
CCOC(=O)Cc1cc(=O)n2[nH]c(C)c(C#N)c2n1 | – | – | – | –
Cc1cc(C)c2nc(N(CCCN(C)C)C(=O)c3ccc4c(c3)OCCO4)sc2c1 | 8.4 | – | – | –
CNC[C@H](CC1CCCCC1)NC[C@H](Cc1ccccc1)NCCC12CC3CC(CC(C3)C1)C2 | 26 | – | – | –
